The values below come from ChEMBL document CHEMBL1153939, “Novel antagonists of serotonin-4 receptors: synthesis and biological evaluation of pyrrolothienopyrazines” (Bioorg Med Chem, 2009).

In series [1] the target is 5-hydroxytryptamine receptor 4 (Cavia porcellus) (UniProt O70528). Nature of the series: Displacement of [3H]GR-113808 from 5HT4 receptor in guinea pig striatum membrane at 10 nM. In kind it is cell membranes. An outline of the steps:
(§1)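 Guinea pig membranes (15 µg protein/mL) incubated 30 min at 37 °C with 0.6 nM [3H]GR113808 in 50 mM HEPES, pH 7.4, with fixed test concentrations. Nonspecific binding defined with 10 µM serotonin.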
(Loss of bound radioactivity is the signal in a displacement assay; it reports binding, not function.)

The target in series [2] is 5-hydroxytryptamine receptor 4 (Cavia porcellus, UniProt O70528). The series is described as follows: Displacement of [3H]GR-113808 from 5HT4 receptor in guinea pig striatum membrane. In kind it is cell membranes. An outline of the steps:
as §1

The target of series [3] is 5-hydroxytryptamine receptor 4 (Mus musculus) (UniProt P97288). The series is described as follows: Antagonist activity at mouse 5HT4a receptor expressed in african green monkey COS7 cells assessed as inhibition of 5HT-induced cAMP release relative to serotonin. In kind it is functional, cell-based. More on the design: scale not given: the % may be the effect or the level left. The settings on record: COS-7. The method, boiled down: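 Antagonist mode on the same transfected COS-7 cells expressing mouse 5-HT4(a). Cells labelled with [3H]adenine, then incubated with 0.75 mM IBMX, 0.1 µM forskolin and test agents for 5 min at 37 °C; stopped with ice-cold 5% TCA. cAMP read as [3H]ATP→[3H]cAMP conversion after Dowex/alumina chromatography. Mean of four independent experiments.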

For series [4], the system named is Mus musculus. Nature of the series: Acute toxicity in NMRI mouse assessed as behavioral changes at subtoxic <1/4 dose of LD50, ip by CNS activity test. Format: organism-based, Central nervous system. As to conditions: in vivo. The method, boiled down: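 Male NMRI mice (20–24 g) given ip drug in saline (10 mL/kg), groups of 4. Behavioural and neurological changes scored against controls by a standardized observation technique at 30 min, 3 h and 24 h post-dose. Approximate LD50 derived from deaths counted at 24 h.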

Series [5] deals with Mus musculus. The series is described as follows: Inhibition of scopolamine-induced immediate working memory deficit in NMRI mouse at 0.3 to 3 mg/kg, ip by Y-maze test. Format: functional, organism-based. The method, boiled down: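 Spontaneous alternation in male NMRI mice. Compound given ip in saline at 0.3, 1 and 3 mg/kg, 30 min before testing, alone or with scopolamine 1 mg/kg; four groups per dose (saline/saline, saline/scopolamine, compound/saline, compound/scopolamine). Alternation % = actual alternations / (total arm entries − 2) × 100.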

Series [6] has as its system Mus musculus. Nature of the series: Antinociceptive activity against acetic acid-induced writhing in NMRI mouse assessed as number of stretches at 0.01 mg/kg, ip by writhing test. The settings on record: route intraperitoneal. In kind it is functional. The method, boiled down:
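Groups of 8 male NMRI mice (20–24 g). Compound or reference given ip in saline (10 mL/kg) 15 min before ip 0.6% aqueous acetic acid (10 mL/kg). Stretches (back arching, pelvic rotation, hind-limb extension) counted over 10 min, beginning 10 min after acid. ANOVA + Fisher PLSD versus control.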
On the technique in general: An intraperitoneal irritant provokes the stretching counted in writhing tests.

The subject of series [7] is Mus musculus. Nature of the series: Analgesic activity in NMRI mouse assessed as reaction time taken to lick fore paw at 0.01 to 1 mg/kg, ip by hot plate test. Format: functional, organism-based. The method, boiled down:
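Male NMRI mice (20–24 g), 10 per group, each pre-screened twice on a 55 °C plate (response required within 4–12 s). Compound given ip in saline (10 mL/kg) at 0.01, 0.1 and 1 mg/kg. Time to forepaw licking recorded 15 and 30 min post-injection; 30 s cutoff. ANOVA + Fisher PLSD.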

The target in series [8] is T1, 5-hydroxytryptamine receptor 3A (Homo sapiens, UniProt P46098).
T1 sequence (P46098 whole entry): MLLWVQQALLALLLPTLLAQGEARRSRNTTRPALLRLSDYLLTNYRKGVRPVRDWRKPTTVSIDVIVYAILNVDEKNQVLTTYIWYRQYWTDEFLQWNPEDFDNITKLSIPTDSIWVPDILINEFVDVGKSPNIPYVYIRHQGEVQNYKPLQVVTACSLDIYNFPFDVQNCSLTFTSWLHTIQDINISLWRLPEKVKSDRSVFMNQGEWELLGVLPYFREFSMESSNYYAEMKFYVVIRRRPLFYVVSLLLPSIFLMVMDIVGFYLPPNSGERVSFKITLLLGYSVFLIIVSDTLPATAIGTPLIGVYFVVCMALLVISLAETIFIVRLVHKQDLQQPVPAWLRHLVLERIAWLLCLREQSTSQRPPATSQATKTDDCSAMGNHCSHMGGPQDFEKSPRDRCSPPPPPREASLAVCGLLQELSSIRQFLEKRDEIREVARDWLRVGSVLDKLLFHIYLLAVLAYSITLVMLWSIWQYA
Nature of the series: Antagonist activity at 5HT3 receptor in hybrid NG108-15 cells assessed as inhibition of 5HT-induced current by electrophysiology. Format: functional, cell-based. An outline of the steps:
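NG108-15 cells grown in DMEM-HG with 5% FBS and HAT, then differentiated on polylysine glass with 2% DMSO for 48 h followed by ≥24 h with 1 mM dibutyryl-cAMP. Whole-cell recording at −60 mV in HEPES saline, pH 7.3, with a CsCl/CsMeSO3 pipette solution. 5-HT 50 µM applied by gravity every 2.5 min.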

Series [9] has as its target 5-hydroxytryptamine receptor 1B (Rattus norvegicus, UniProt P28564). Nature of the series: Displacement of [3H]5OH-tryptamine form 5HT1B receptor in rat cerebral cortex. In kind it is tissue-based.
The target in series [10] is 5-hydroxytryptamine receptor 2A (Homo sapiens, UniProt P28223). The series is described as follows: Displacement of [3H]ketanserin form human recombinant 5HT2A receptor.
Series [11] has as its target 5-hydroxytryptamine receptor 2B (Homo sapiens, UniProt P41595). The series is described as follows: Displacement of [3H]mesulergine from human recombinant 5HT2B receptor.
The target of series [12] is T1, 5-hydroxytryptamine receptor 3A. Nature of the series: Displacement of [3H]granisetron from human recombinant 5HT3 receptor.
In series [13] the target is 5-hydroxytryptamine receptor 6 (Homo sapiens, UniProt P50406). The series is described as follows: Displacement of [3H]LSD form human recombinant 5HT6 receptor. An outline of the steps: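 Membranes from sf9 cells expressing human 5-HT6 (14 µg/mL) or 5-HT7 (38 µg/mL) incubated 90 min at 27 °C with 2 nM [3H]LSD in 50 mM Tris-HCl containing 10 mM MgSO4 and 0.5 mM EDTA. Nonspecific binding defined with clozapine (10 and 250 µM).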

Series [14] has as its target Alpha-1B adrenergic receptor (Homo sapiens, UniProt P35368). The series is described as follows: Displacement of [3H]prazosin form human recombinant Alpha-1B adrenergic receptor.
For series [15], the target named is Alpha-1D adrenergic receptor (Homo sapiens, UniProt P25100). Nature of the series: Displacement of [3H]prazosin form human recombinant Alpha-1D adrenergic receptor.
Series [16] concerns the target Alpha-2A adrenergic receptor (Homo sapiens, UniProt P08913). Nature of the series: Displacement of [3H]RX821002 form human recombinant alpha2A adrenergic receptor.
Series [17] has as its target Alpha-2C adrenergic receptor (Homo sapiens, UniProt P18825). The series is described as follows: Displacement of [3H]RX821002 form human recombinant Alpha-2C adrenergic receptor.

One may read the inhibition as the share of the control response that was lost under treatment. In general, Ki refers to a measure of affinity in units of concentration, obtained from inhibition or displacement. A word on the IC50: it is the point on the concentration scale where inhibition reaches its midpoint.

The source made the active and inactive calls.

Sequence of Alpha-2C adrenergic receptor (P18825 whole entry): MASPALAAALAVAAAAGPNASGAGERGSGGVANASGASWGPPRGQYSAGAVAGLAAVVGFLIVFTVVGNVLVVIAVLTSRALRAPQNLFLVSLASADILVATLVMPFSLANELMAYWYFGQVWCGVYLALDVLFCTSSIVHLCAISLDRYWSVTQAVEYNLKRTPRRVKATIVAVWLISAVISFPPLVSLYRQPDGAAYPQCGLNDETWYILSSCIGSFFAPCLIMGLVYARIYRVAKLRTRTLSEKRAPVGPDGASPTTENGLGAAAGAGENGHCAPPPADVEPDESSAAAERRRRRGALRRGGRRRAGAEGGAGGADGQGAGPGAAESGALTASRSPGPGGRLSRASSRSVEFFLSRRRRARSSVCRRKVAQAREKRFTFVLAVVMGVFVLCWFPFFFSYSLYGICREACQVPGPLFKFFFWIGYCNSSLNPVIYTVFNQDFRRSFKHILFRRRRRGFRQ
Sequence of Alpha-2A adrenergic receptor (P08913 whole entry): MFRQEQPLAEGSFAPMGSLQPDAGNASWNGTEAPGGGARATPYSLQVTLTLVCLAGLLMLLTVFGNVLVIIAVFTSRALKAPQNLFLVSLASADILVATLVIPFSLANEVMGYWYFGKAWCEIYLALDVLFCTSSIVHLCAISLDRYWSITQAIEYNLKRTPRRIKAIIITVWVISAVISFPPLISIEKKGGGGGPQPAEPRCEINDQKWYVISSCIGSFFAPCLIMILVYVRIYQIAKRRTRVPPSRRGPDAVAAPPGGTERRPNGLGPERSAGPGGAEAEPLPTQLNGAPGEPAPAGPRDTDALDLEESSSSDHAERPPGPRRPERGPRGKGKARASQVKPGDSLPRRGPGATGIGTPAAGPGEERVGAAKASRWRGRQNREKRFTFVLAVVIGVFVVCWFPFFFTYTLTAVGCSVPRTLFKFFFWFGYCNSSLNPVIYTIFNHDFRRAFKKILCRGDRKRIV
Sequence of 5-hydroxytryptamine receptor 4 (Mus musculus) (P97288 whole entry): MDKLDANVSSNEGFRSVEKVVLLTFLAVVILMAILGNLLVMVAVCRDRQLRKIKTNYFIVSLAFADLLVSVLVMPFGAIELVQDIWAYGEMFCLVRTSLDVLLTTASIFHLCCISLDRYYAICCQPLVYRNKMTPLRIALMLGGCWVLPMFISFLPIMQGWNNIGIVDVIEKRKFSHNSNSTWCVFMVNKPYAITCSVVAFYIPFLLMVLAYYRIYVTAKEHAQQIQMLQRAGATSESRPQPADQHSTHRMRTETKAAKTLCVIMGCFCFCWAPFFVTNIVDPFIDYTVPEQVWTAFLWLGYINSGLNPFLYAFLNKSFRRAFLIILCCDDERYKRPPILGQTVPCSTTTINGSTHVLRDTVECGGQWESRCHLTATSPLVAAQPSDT
Sequence of 5-hydroxytryptamine receptor 6 (P50406 whole entry): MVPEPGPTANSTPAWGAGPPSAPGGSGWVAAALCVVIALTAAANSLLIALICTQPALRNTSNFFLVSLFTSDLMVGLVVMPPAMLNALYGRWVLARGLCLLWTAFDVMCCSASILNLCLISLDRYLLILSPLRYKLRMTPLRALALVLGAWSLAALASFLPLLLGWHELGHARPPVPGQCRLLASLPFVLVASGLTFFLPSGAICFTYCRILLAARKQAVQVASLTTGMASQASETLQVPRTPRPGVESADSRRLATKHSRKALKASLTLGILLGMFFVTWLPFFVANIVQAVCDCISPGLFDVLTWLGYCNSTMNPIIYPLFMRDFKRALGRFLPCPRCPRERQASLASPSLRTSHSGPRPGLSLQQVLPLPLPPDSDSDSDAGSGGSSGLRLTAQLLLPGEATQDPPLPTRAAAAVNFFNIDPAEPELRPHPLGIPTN
Sequence of 5-hydroxytryptamine receptor 1B (P28564 whole entry): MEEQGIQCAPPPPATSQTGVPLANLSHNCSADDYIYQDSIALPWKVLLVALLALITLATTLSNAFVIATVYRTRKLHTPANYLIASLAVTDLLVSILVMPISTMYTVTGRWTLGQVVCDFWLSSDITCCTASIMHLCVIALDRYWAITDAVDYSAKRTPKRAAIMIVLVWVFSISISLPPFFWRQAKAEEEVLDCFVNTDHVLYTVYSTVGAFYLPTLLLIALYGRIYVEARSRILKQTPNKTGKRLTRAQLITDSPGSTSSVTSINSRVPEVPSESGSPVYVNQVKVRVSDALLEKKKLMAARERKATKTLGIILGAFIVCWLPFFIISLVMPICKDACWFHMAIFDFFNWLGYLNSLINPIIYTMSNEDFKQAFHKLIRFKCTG
Sequence of 5-hydroxytryptamine receptor 2B (P41595 whole entry): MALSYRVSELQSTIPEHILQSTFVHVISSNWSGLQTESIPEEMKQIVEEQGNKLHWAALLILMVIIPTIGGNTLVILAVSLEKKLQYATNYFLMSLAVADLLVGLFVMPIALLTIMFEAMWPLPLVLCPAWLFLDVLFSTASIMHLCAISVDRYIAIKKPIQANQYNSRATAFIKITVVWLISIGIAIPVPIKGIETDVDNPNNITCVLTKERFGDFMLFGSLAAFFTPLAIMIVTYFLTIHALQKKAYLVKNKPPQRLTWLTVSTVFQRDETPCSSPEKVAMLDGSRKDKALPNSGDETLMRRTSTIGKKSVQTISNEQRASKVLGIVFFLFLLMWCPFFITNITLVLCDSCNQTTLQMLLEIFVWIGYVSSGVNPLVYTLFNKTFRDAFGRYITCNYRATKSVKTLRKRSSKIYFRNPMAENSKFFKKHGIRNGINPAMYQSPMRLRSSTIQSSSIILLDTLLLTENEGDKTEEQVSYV
Sequence of Alpha-1D adrenergic receptor (P25100 whole entry): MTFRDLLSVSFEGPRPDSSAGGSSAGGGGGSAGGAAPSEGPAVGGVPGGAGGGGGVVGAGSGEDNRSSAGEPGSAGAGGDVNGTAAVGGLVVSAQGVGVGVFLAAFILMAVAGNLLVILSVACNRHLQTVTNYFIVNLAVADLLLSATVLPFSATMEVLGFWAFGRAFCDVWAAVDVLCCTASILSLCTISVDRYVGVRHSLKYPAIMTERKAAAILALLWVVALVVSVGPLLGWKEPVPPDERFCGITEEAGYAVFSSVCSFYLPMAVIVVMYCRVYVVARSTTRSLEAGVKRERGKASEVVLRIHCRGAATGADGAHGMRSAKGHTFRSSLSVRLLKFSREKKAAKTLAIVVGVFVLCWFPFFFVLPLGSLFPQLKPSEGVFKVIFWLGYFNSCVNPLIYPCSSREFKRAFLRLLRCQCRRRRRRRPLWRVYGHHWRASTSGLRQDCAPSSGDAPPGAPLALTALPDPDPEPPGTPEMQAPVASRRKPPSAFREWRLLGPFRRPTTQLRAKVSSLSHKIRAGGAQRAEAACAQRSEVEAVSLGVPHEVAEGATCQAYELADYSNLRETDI
Sequence of 5-hydroxytryptamine receptor 2A (P28223 whole entry): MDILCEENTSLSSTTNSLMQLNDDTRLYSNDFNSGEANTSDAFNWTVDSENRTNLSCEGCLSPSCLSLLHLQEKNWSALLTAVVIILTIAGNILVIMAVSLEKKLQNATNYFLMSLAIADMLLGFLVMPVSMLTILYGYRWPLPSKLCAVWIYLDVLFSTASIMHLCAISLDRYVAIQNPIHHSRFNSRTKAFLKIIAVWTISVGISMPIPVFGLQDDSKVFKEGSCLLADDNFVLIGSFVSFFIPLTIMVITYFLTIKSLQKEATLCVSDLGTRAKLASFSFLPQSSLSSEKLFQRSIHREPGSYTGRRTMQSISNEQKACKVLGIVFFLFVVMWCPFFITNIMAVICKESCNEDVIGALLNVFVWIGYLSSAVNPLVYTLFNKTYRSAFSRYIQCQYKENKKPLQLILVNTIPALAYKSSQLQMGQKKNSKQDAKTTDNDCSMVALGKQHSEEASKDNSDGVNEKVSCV
Sequence of 5-hydroxytryptamine receptor 4 (Cavia porcellus) (O70528 whole entry): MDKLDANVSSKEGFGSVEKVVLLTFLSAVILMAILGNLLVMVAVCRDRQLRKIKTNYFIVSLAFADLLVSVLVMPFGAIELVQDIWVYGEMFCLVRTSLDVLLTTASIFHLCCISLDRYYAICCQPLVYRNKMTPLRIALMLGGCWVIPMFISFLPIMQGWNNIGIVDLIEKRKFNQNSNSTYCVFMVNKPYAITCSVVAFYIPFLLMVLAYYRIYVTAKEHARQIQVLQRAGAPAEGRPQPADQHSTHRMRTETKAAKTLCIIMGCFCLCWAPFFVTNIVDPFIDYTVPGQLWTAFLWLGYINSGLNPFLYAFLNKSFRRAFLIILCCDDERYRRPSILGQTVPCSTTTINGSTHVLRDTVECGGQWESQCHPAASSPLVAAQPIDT
Sequence of 5-hydroxytryptamine receptor 4 (O70528 whole entry): as above
Sequence of Alpha-1B adrenergic receptor (P35368 whole entry): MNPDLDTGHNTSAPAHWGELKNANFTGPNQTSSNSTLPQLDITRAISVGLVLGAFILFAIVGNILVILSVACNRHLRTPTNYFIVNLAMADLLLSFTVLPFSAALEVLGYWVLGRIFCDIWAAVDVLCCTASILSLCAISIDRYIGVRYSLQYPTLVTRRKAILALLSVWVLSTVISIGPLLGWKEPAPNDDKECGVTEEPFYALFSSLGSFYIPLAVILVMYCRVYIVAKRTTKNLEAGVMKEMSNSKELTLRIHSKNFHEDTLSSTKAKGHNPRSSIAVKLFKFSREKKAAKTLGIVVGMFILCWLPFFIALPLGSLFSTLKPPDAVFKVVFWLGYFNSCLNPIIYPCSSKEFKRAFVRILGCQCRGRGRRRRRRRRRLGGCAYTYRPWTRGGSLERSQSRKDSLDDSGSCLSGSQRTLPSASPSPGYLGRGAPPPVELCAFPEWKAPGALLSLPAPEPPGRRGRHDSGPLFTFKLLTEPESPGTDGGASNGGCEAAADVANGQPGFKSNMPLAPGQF

Take `CCCN1CCC(COc2nc3scc(C)c3n3cccc23)CC1`: in series [1], the inhibition stood at 78%. This compound had a Ki in [2] of 1.74 nM. The Activity in series [3] is 80%; in the series with Mus musculus [4], “Toxic”; with Mus musculus [6], 17.2. The outcome with Mus musculus [5] and in the series with Mus musculus [7] was inactive. Moreover, the IC50 in [8] was 385 nM; in series [9], more than 10000 nM; in series [10], more than 10000 nM; in [11], 282 nM; in series [12], 6.92 nM; in [13], more than 10000 nM. Also, the IC50 is 145 nM in [14], 204 nM in series [15], 891 nM in series [16] and 741 nM in series [17].
